Data on 74 sequences can be found in the array DNA melting data of Ke et al. (doi:10.1101/2024.01.08.574731).

The nature of data set [1]: melting temperature; fluorescence melt of hairpins on a sequencing array, two-state fit, raised by 9.35 °C to match UV melts. Particulars: sodium 0.088 M. The method, boiled down:
(§1)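 Folding enthalpy and melting temperature come from bootstrapped two-state fits to Cy3 fluorescence of library hairpins carrying annealed Cy3 and quencher oligos on a sequenced MiSeq flow cell. Imaging was done in 50 mM Na-HEPES pH 8.0, 25 mM NaCl, stepping by 2.5 °C up to 60 °C, and signals were normalised to pre-quench Cy3 and to control constructs. Results of four replicates were combined by inverse variance, and fitted temperatures were raised by 9.35 °C to match UV melts.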

A short description of data set [2]: folding enthalpy; higher = less favourable; fluorescence melt of hairpins on a sequencing array, two-state fit. Conditions: sodium 0.088 M. Summed up: as §1

With GAACCCGAAAGGGTCTTC ((((((....)))..))), the Tm in data set [1] is 61.9 °C. Also, in data set [2], the folding enthalpy is -22.8 kcal/mol.
Turning to GATCCAGGAGTGGATC ((((((....)))))), the Tm in data set [1] is 52.5 °C. Also, the folding enthalpy in data set [2] is -36.7 kcal/mol.
On the same counts, the results for CGCGGAACACTCCGCG ((((((....)))))) are 63.3 °C and -34.8 kcal/mol.
On the same counts, the results for GTTAAGACGAAAGTCAAC (((..(((....)))))) are 30.1 °C and -11.8 kcal/mol.
The corresponding values for GTGATAGGAAACTATTAC ((.((((....)))).)) are 34.1 °C and -25.8 kcal/mol.
Take CGAGCGGAAACGCTTCG ((((((....))).))): the Tm in data set [1] stood at 50.6 °C. For the same sequence, the folding enthalpy in data set [2] was -15 kcal/mol.
On the same counts, the results for GCACAGGCGAAAGCCTGC (((..(((....)))))) are 42.6 °C and -6.09 kcal/mol.
On the same counts, the results for GCAGTCGAAAGACCATGC ((((((....)))..))) are 35.1 °C and -16.2 kcal/mol.
As to GCAACGCGAAAGCATGGC ((.(.((....)).).)), the Tm in data set [1] is 33.8 °C. Besides, the folding enthalpy in data set [2] is -13.1 kcal/mol.
On the same counts, the results for GGCGTCGAAAGACCGGCC ((((((....)))..))) are 51 °C and -19.4 kcal/mol.
On the same counts, the results for GGGGCGTCGAAAGACCCC (((..(((....)))))) are 57.3 °C and -16.9 kcal/mol.
GGGTCGCGAAAGCGCCC (((.(((....)))))): the Tm in data set [1] came to 65.3 °C. Moreover, the folding enthalpy in data set [2] was -22.4 kcal/mol.
On the same counts, the results for GCGTGACCACGC ((((....)))) are 61.3 °C and -21.2 kcal/mol.
The corresponding values for GTCATAGGAAACTATGAC (((((((....))))))) are 55.9 °C and -39.3 kcal/mol.
As for GATCTACCATAGATC ((((((...)))))), the Tm in data set [1] turned out to be 37.5 °C. For the same sequence, the folding enthalpy in data set [2] is -30.5 kcal/mol.
The corresponding values for GCATTTGGAAACAAATAC (.(((((....))))).) are 29.3 °C and -17.9 kcal/mol.
On the same counts, the results for CTGCGGAAACGCAG (((((....))))) are 61.8 °C and -31.6 kcal/mol.
The corresponding values for GCGGCACCCCGC ((((....)))) are 53.8 °C and -24.8 kcal/mol.
In the case of GTGTTTGGAAACGAACAC (((((.(....).))))), the Tm in data set [1] was 49.5 °C. Also, in data set [2], the folding enthalpy was -35.8 kcal/mol.
On the same counts, the results for GCGATATTCGC ((((...)))) are 51.9 °C and -17.2 kcal/mol.
The corresponding values for GTTCGGGGAAACCCGGAC ((.((((....)))).)) are 54.9 °C and -42.2 kcal/mol.
On the same counts, the results for GCTTGAGCGAAAGCTAGC (((..(((....)))))) are 47.8 °C and -13.9 kcal/mol.
Take GTTTAACGAAAGTTAAC (((.(((....)))))): the Tm in data set [1] amounted to 37.1 °C. In addition, the folding enthalpy in data set [2] is -14.6 kcal/mol.
On the same counts, the results for GTCAACGGAAACGTTGGC (.(((((....))))).) are 54.9 °C and -32.5 kcal/mol.
With GCGCACGAAAGTGCACGC ((((((....)))..))), in data set [1], the Tm is 61.1 °C. For the same sequence, the folding enthalpy in data set [2] was -14.6 kcal/mol.
On to GTACTCGAAAGAGTGTAC ((((((....)))..))), for which, in data set [1], the Tm amounted to 35.9 °C. Further, the folding enthalpy in data set [2] was -12.6 kcal/mol.
The corresponding values for GATCTACTATTAGATC ((((((....)))))) are 38.6 °C and -33.1 kcal/mol.
As to GCGAATGGAAACGTTTGC ((.((.(....).)).)), the Tm in data set [1] was 36 °C. Also, in data set [2], the folding enthalpy was -30.7 kcal/mol.
The corresponding values for GGTGGAGAAATCCACC ((((((....)))))) are 59.8 °C and -33.1 kcal/mol.
On the same counts, the results for GCCCATTCGAAAGAAGGC (((..(((....)))))) are 33 °C and -15.8 kcal/mol.
On the same counts, the results for GTGCTCCGAAAGGACAC (((.(((....)))))) are 51.9 °C and -27.4 kcal/mol.
Take GATCGCCCCCGCGATC ((((((....)))))): the Tm in data set [1] was found to be 66.8 °C. Besides, the folding enthalpy in data set [2] is -37.6 kcal/mol.
On to GTTCCTGGAAACAGGAAC (((((((....))))))), for which, in data set [1], the Tm was found to be 63.5 °C. Also, in data set [2], the folding enthalpy was -40.9 kcal/mol.
The corresponding values for GATAAAGGAAACTTTGTC ((.((((....)))).)) are 32.2 °C and -14.1 kcal/mol.
The corresponding values for GCACACGAAAGTGGTTGC ((((((....)))..))) are 45.9 °C and -15.5 kcal/mol.
The corresponding values for GAAATGCGAAAGCACTTC (((.(((....))).))) are 40.7 °C and -17.1 kcal/mol.
Take GAAGTGCGAAAGCATTC (((.(((....)))))): the Tm in data set [1] is 36.2 °C. For the same sequence, the folding enthalpy in data set [2] is -13.5 kcal/mol.
GCAGCCGGAAACGGCTAC (.(((((....))))).): in data set [1], the Tm is 45.9 °C. The folding enthalpy in data set [2] was -11.3 kcal/mol.
The corresponding values for GCACCGCGAAAGCCGTGC ((((.((....)).)))) are 62.2 °C and -31.1 kcal/mol.
On the same counts, the results for GATCCGATCCGGATC ((((((...)))))) are 58.5 °C and -33.7 kcal/mol.
With GATCCTCGTCAGGATC ((((((....)))))), the Tm in data set [1] is 50.8 °C. Further, the folding enthalpy in data set [2] is -25.1 kcal/mol.
On the same counts, the results for GACACCGAAAGGTAGGTC ((((((....)))..))) are 38.7 °C and -20.2 kcal/mol.
Regarding GATGAGGGAAACCTTGTC ((..(((....)))..)), in data set [1], the Tm stood at 28.1 °C. The folding enthalpy in data set [2] is -15.3 kcal/mol.
The corresponding values for GATCCCGAGGGGGATC ((((((....)))))) are 59.7 °C and -35.3 kcal/mol.
As for GACTGCGAAAGCAGTGTC ((((((....)))..))), the Tm in data set [1] was found to be 58.6 °C. For the same sequence, the folding enthalpy in data set [2] is -10.2 kcal/mol.
On the same counts, the results for GCGTTAGGAAACTGACGC ((((.((....)).)))) are 53.6 °C and -42.5 kcal/mol.
The corresponding values for GTGGGTGGAAACGCCCAC (((((.(....).))))) are 61.8 °C and -40.3 kcal/mol.
As for GCCCACGAAAGTGGAGGC ((((((....)))..))), in data set [1], the Tm stood at 52.5 °C. The folding enthalpy in data set [2] is -15.5 kcal/mol.
The corresponding values for GTGATCGAAAGATGACAC ((((((....)))..))) are 33.4 °C and -16.2 kcal/mol.
Take GTGAGACGAAAGTCGCAC (((.(((....))).))): in data set [1], the Tm was determined as 64.5 °C. For the same sequence, the folding enthalpy in data set [2] is -31.9 kcal/mol.
The corresponding values for GGTCTGCGAAAGCAAACC (((.(((....))).))) are 47.1 °C and -26.9 kcal/mol.
As to GTCTCTACGAAAGTAGAC (((..(((....)))))), the Tm in data set [1] turned out to be 33.2 °C. The folding enthalpy in data set [2] was -11.2 kcal/mol.
As for GGTATCGAAAGATAACC ((((((....))).))), the Tm in data set [1] is 40.8 °C. Also, in data set [2], the folding enthalpy was -21.5 kcal/mol.
The corresponding values for GAGATAGGAAACTGTCTC ((((.((....)).)))) are 41.3 °C and -29.5 kcal/mol.
On the same counts, the results for GGTAGCGGAAACGTTGCC ((.(.((....)).).)) are 39.3 °C and -25.2 kcal/mol.
On the same counts, the results for GATCAATATTTTGATC ((((((....)))))) are 45.6 °C and -35.6 kcal/mol.
With GTATTGGGAAACCAGTAC (((.(((....))).))), the Tm in data set [1] stood at 40 °C. For the same sequence, the folding enthalpy in data set [2] was -27.3 kcal/mol.
The corresponding values for GTTCAGCGAAAGCTAAAC (((.(((....))).))) are 37.8 °C and -21.6 kcal/mol.
The corresponding values for GCAATGGGAAACCATCAC (..((((....))))..) are 22.8 °C and -10.7 kcal/mol.
For GTCCTCGAAAGAGGAGAC ((((((....)))..))), the Tm in data set [1] is 47.8 °C. Moreover, in data set [2], the folding enthalpy was -10.2 kcal/mol.
On to GCCGTCGAAAGACAGGGC ((((((....)))..))), for which, in data set [1], the Tm came to 54.4 °C. Besides, the folding enthalpy in data set [2] was -38.8 kcal/mol.
On the same counts, the results for GCCTGGGGAAACTCGGGC (((.(.(....).).))) are 46.7 °C and -31.8 kcal/mol.
On the same counts, the results for GTATAGGCGAAAGCCTAC (((..(((....)))))) are 31.8 °C and -8.12 kcal/mol.
On the same counts, the results for GCATCCGAAAGGATCTGC ((((((....)))..))) are 46.5 °C and -17.1 kcal/mol.
For GTGCCGCCGAAAGGCCAC (((..(((....)))))), the Tm in data set [1] came to 60 °C. Moreover, the folding enthalpy in data set [2] is -9.13 kcal/mol.
The corresponding values for GGGGGCGAAAGCCGACCC ((((((....)))..))) are 54 °C and -15.1 kcal/mol.
Turning to GCGGTGCGAAAGCCGCGC (((..((....))..))), the Tm in data set [1] was found to be 68.9 °C. Also, the folding enthalpy in data set [2] is -27.7 kcal/mol.
On the same counts, the results for GCCATCGAAAGATTGGC ((((((....))).))) are 50.7 °C and -30.3 kcal/mol.
On the same counts, the results for GGTTGGGGAAACCCAGTC (..((((....))))..) are 30.4 °C and -8.72 kcal/mol.
With GTTATGGCGAAAGCCAAC (((..(((....)))))), the Tm in data set [1] is 29.5 °C. The folding enthalpy in data set [2] was -8.21 kcal/mol.
The corresponding values for GGTGCAGGAAACTACACC ((((.((....)).)))) are 43.4 °C and -32.1 kcal/mol.
The corresponding values for GGAAAATCGAAAGATTCC (((..(((....)))))) are 29.1 °C and -7.3 kcal/mol.
On to GCACCCGAAAGGGTTGC ((((((....))).))), for which the Tm in data set [1] turned out to be 63.3 °C. Besides, the folding enthalpy in data set [2] is -22.5 kcal/mol.
On the same counts, the results for GAGCTACGAAAGTACTC (((.(((....)))))) are 39.1 °C and -21.3 kcal/mol.
